Activity calls are given as the source filed them. The rule behind the calls is not given here.
How the values were obtained:
[1] = target: Neuronal acetylcholine receptor subunit alpha-7 (Rattus norvegicus, UniProt Q05941); test: Displacement of [3H]methyllycaconitine from Sprague-Dawley rat brain alpha7 nAChR after 120 mins by liquid scintillation counting analysis; assay type: tissue-based
How it was run: (§1)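 Radioligand competition binding gave Ki values, reported as mean ± SEM from 2–10 independent experiments.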

[2] = target: T1, Nicotinic acetylcholine receptor alpha1/beta1/epsilon/delta (Mus musculus) (UniProt P04756+P09690+P02716+P20782); test: Antagonist activity at mouse muscle alpha1beta1epsilondelta nAChR expressed in Xenopus oocytes assessed as inhibition of acetylcholine-induced effect at 1 uM incubated for 8 secs followed by compound washout measured after 241 secs by two-electrode voltage clamp technique; assay type: cell-based
[3] = target: Neuronal acetylcholine receptor subunit alpha-7 (Homo sapiens) (UniProt P36544); test: Agonist activity at human alpha7 nAChR expressed in Xenopus oocytes at 10 uM incubated for 12 secs followed by compound washout measured after 181 secs by two-electrode voltage clamp technique; assay type: cell-based
Chain of Neuronal acetylcholine receptor subunit alpha-7 (Homo sapiens) (P36544 whole entry): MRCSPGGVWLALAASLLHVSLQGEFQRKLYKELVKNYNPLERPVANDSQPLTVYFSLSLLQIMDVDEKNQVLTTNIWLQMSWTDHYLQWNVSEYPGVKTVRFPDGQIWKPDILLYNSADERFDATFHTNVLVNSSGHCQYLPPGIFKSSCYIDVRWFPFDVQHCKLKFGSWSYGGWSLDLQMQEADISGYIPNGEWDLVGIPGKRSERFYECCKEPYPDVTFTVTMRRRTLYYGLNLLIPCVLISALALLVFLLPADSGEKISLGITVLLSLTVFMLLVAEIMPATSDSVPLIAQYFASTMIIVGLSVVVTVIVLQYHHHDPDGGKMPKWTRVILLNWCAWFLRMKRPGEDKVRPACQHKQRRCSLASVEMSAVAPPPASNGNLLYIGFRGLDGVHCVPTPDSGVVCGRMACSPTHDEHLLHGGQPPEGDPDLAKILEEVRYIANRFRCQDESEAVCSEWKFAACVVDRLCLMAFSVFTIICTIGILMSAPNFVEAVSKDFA

[4] = target: T2, Neuronal acetylcholine receptor; alpha3/beta4 (Homo sapiens) (UniProt P30926+P32297); test: Agonist activity at human alpha3beta4 nAChR expressed in Xenopus oocytes at 10 uM incubated for 8 secs followed by compound washout measured after 241 secs by two-electrode voltage clamp technique; assay type: cell-based
[5] = target: T3, Neuronal acetylcholine receptor; alpha4/beta2 (Homo sapiens) (UniProt P17787+P43681); test: Antagonist activity at human alpha4beta2 nAChR expressed in Xenopus oocytes assessed as inhibition of acetylcholine-induced effect at 1 uM incubated for 8 secs followed by compound washout measured after 241 secs by two-electrode voltage clamp technique; assay type: cell-based
[6] = target: Neuronal acetylcholine receptor; alpha4/beta2 (Rattus norvegicus, UniProt P09483+P12390); test: Displacement of [3H]epibatidine from Sprague-Dawley rat brain alpha4beta2 nAChR after 90 mins by liquid scintillation counting analysis; how it was run: as §1
Chain of Neuronal acetylcholine receptor; alpha4/beta2 (P09483 whole entry): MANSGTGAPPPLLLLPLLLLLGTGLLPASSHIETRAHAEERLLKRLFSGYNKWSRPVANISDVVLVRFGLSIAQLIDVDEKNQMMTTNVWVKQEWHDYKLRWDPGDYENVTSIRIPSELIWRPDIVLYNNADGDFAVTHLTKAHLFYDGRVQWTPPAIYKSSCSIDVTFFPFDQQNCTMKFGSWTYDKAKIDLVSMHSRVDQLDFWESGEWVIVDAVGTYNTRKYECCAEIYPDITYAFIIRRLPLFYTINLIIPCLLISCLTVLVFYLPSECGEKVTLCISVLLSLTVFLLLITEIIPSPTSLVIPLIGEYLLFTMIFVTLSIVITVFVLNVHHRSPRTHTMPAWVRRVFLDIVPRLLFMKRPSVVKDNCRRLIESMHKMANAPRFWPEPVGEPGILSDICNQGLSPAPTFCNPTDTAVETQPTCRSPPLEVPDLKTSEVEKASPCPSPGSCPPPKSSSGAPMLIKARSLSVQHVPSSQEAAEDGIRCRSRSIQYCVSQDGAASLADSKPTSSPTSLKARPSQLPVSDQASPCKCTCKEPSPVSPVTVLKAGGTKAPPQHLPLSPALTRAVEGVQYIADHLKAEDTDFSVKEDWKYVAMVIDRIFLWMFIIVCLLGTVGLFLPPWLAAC
Chain of Neuronal acetylcholine receptor; alpha4/beta2 (P12390 whole entry): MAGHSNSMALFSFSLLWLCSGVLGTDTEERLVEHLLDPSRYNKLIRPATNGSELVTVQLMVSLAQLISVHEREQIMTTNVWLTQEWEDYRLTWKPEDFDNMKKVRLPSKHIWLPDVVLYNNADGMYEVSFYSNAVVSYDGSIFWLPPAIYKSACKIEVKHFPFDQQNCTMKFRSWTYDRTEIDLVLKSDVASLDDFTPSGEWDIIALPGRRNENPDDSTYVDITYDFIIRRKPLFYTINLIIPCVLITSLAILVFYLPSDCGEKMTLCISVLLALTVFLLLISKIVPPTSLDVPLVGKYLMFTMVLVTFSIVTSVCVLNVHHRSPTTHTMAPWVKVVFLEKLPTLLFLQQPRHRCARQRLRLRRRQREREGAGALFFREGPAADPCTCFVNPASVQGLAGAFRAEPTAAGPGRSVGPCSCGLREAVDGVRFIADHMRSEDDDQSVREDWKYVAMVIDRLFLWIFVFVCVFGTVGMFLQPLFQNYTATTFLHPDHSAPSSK

[7] = target: T1, Nicotinic acetylcholine receptor alpha1/beta1/epsilon/delta (Mus musculus); test: Agonist activity at mouse muscle alpha1beta1epsilondelta nAChR expressed in Xenopus oocytes at 10 uM incubated for 8 secs followed by compound washout measured after 241 secs by two-electrode voltage clamp technique; assay type: cell-based
[8] = target: Neuronal acetylcholine receptor subunit alpha-7 (Homo sapiens) (UniProt P36544); test: Antagonist activity at human alpha7 nAChR expressed in Xenopus oocytes assessed as inhibition of acetylcholine-induced effect at 1 uM incubated for 12 secs followed by compound washout measured after 181 secs by two-electrode voltage clamp technique; assay type: cell-based
[9] = target: T2, Neuronal acetylcholine receptor; alpha3/beta4 (Homo sapiens); test: Antagonist activity at human alpha3beta4 nAChR expressed in Xenopus oocytes at 1 uM incubated for 8 secs followed by compound washout measured after 241 secs by two-electrode voltage clamp technique; assay type: cell-based
[10] = Displacement of [3H]epibatidine from calf adrenal alpha3beta4 nAChR after 90 mins by liquid scintillation counting analysis; parameters: species or system Bos taurus
[11] = Displacement of [3H]epibatidine from Torpedo californica electroplax (alpha1)2beta1gammadelta nAChR after 90 mins by liquid scintillation counting analysis; parameters: species or system Tetronarce californica
[12] = target: T3, Neuronal acetylcholine receptor; alpha4/beta2 (Homo sapiens); test: Partial agonist activity at human alpha4beta2 nAChR expressed in Xenopus oocytes at 10 uM incubated for 8 secs followed by compound washout measured after 241 secs by two-electrode voltage clamp technique; assay type: cell-based
[13] = target: Neuronal acetylcholine receptor subunit alpha-7 (Homo sapiens) (UniProt P36544); test: Agonist activity at human alpha7 nAChR expressed in Xenopus oocytes at 1 uM incubated for 12 secs followed by compound washout measured after 181 secs by two-electrode voltage clamp technique; assay type: cell-based
[14] = target: T2, Neuronal acetylcholine receptor; alpha3/beta4 (Homo sapiens); test: Agonist activity at human alpha3beta4 nAChR expressed in Xenopus oocytes at 1 uM incubated for 8 secs followed by compound washout measured after 241 secs by two-electrode voltage clamp technique; assay type: cell-based
[15] = target: T1, Nicotinic acetylcholine receptor alpha1/beta1/epsilon/delta (Mus musculus); test: Agonist activity at mouse muscle alpha1beta1epsilondelta nAChR expressed in Xenopus oocytes at 1 uM incubated for 8 secs followed by compound washout measured after 241 secs by two-electrode voltage clamp technique; assay type: cell-based
[16] = target: T3, Neuronal acetylcholine receptor; alpha4/beta2 (Homo sapiens); test: Partial agonist activity at human alpha4beta2 nAChR expressed in Xenopus oocytes at 1 uM incubated for 8 secs followed by compound washout measured after 241 secs by two-electrode voltage clamp technique; assay type: cell-based

Chain of Neuronal acetylcholine receptor subunit alpha-7 (Q05941 whole entry): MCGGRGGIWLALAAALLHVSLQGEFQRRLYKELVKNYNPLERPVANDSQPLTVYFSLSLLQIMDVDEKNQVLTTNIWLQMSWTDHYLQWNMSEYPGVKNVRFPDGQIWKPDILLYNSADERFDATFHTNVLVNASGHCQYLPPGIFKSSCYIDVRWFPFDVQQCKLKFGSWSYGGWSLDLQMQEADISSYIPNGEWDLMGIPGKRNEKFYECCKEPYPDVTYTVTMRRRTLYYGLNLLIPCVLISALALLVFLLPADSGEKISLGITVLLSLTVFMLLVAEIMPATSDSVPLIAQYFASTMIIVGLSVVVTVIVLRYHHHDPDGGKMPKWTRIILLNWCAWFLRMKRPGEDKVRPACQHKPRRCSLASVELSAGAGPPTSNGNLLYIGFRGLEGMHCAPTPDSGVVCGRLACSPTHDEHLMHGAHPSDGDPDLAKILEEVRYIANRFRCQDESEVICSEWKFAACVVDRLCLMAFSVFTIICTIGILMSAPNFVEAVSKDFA

Compound | Ki [1] [nM] | inhibition [2] | Activity [3] | Activity [4] | antagonist activity (active/inactive) [5] | Ki [6] [nM] | Activity [7] | inhibition [8] | Activity [9] | Ki [10] [nM] | Ki [11] [µM] | Activity [12] | Activity [13] | Activity [14] | Activity [15] | Activity [16]
O=C([C@@H]1C[C@H]1c1ccccc1)N1C[C@@H]2CNC[C@@H](C2)C1 | > 10000 | inactive | Active | Active | Active | 1.2 | inactive | inactive |  |  |  |  |  |  |  | 
O=C(C#Cc1ccc2c(c1)OCO2)N1C[C@@H]2CNC[C@@H](C2)C1 | > 1000 | inactive |  | inactive | Active | 3.1 | inactive | inactive | inactive | > 1000 | > 5 | Active |  |  |  | 
O=C(c1ccc(-c2cccnc2)cc1)N1C[C@@H]2CNC[C@@H](C2)C1 | > 1000 | inactive |  | inactive | Active | 25 | inactive | inactive | inactive | > 1000 | > 5 | Active | inactive | inactive | inactive | Active
O=C(c1ccc(-n2ccnc2)cc1)N1C[C@@H]2CNC[C@@H](C2)C1 | > 1000 | inactive |  | inactive | Active | 5.6 | inactive | inactive | inactive | > 1000 | > 5 | Active | inactive | inactive | inactive | Active
CS(=O)(=O)c1ccc(CC(=O)N2C[C@@H]3CNC[C@@H](C3)C2)cc1 | > 5000 | inactive |  | inactive | Active | 22.9 | inactive | inactive | inactive | > 5000 | > 5 | Active | inactive | inactive | inactive | Active
O=C(Cc1ccncc1)N1C[C@@H]2CNC[C@@H](C2)C1 | > 1000 | inactive |  | inactive |  | 14.4 | inactive | inactive | inactive | > 1000 | > 5 | Active | inactive | inactive | inactive | Active
COc1ccc(C#CC(=O)N2C[C@@H]3CNC[C@@H](C3)C2)cc1OC | > 1000 | Active |  | inactive | Active | 2.1 | inactive | inactive | inactive | > 1000 | > 5 | Active |  |  |  | 
O=C(c1ccc(-c2ccncc2)cc1)N1C[C@@H]2CNC[C@@H](C2)C1 | > 1000 | inactive |  | inactive | Active | 7.1 | inactive | inactive | inactive | > 1000 | > 5 | Active | inactive | inactive | inactive | Active
COc1ccc(C#CC(=O)N2C[C@@H]3CNC[C@@H](C3)C2)cc1Cl | > 1000 | inactive |  | inactive | Active | 0.991 | inactive | inactive | inactive | > 1000 | > 5 | Active |  |  |  | 
O=C(Cc1cccnc1)N1C[C@@H]2CNC[C@@H](C2)C1 | > 1000 | inactive |  | inactive |  | 11.2 | inactive | inactive | inactive | > 1000 | > 5 | Active | inactive | inactive | inactive | Active
O=C(/C=C/c1ccccc1)N1C[C@@H]2CNC[C@@H](C2)C1 | > 5000 | inactive |  | inactive |  | 55.1 | inactive | inactive | inactive | > 5000 | > 10 | Active | inactive | inactive | inactive | Active
O=C(/C=C/c1ccncc1)N1C[C@@H]2CNC[C@@H](C2)C1 | > 10000 | inactive |  | inactive |  | 1.03 | inactive | inactive | inactive | > 1000 | > 5 | Active | inactive | inactive | inactive | Active
O=C(/C=C/c1ccc2c(c1)OCO2)N1C[C@@H]2CNC[C@@H](C2)C1 | > 1000 | inactive |  | inactive |  | 36.9 | inactive | inactive | inactive | > 1000 | > 5 | Active | inactive | inactive | inactive | Active

— ChEMBL document CHEMBL3091445, “The 3,7-diazabicyclo[3.3.1]nonane scaffold for subtype selective nicotinic acetylcholine receptor ligands. Part 2: carboxamide derivatives with different spacer motifs” (Bioorg Med Chem, 2013)
